Measured values pooled from the literature.
Lines come from different studies, so protocols differ.

COc1cc(C(=O)NC2CCN(C)CC2)c(F)cc1Nc1ncc(C(F)(F)F)c(Oc2cccc3c2C(=O)N(C)C3)n1
AUC (human; plasma; oral; 100 mg; multiple doses, once daily, steady state, patients): 16.3 µM·h

CCOc1ccc(Cc2cc([C@@H]3O[C@H](CO)[C@@H](O)[C@H](O)[C@H]3O)ccc2Cl)cc1
AUC (human; plasma; oral; 10 mg; multiple doses, steady state): 493 ng·h/mL

Cc1ccc(C(=O)N(CCCN)[C@@H](c2oc3cc(Cl)ccc3c(=O)c2Cc2ccccc2)C(C)C)cc1
AUC (human; plasma; intravenous; 6 mg/m²; single dose, patients, infusion): 8150 ng·h/mL

Cn1c(=O)oc2ccc(-c3ccc(C[C@@H](C#N)NC(=O)[C@@H]4CNCCCO4)cc3)cc21
AUC (male human; plasma; oral; 5 mg; single dose, healthy volunteers): 0.915 µM·h

OC[C@H]1O[C@@H](c2ccc(Cl)c(Cc3ccc(O[C@H]4CCOC4)cc3)c2)[C@H](O)[C@@H](O)[C@@H]1O
AUC (male human; plasma; oral; 25 mg; multiple doses, once daily, steady state, healthy volunteers): 3960 ng·h/mL

NS(=O)(=O)NCCNc1nonc1C(=NO)Nc1ccc(F)c(Br)c1
AUC (human; plasma; oral; 600 mg; multiple doses, twice daily, steady state, patients): 22.9 µM·h

C[C@@H](c1ccc2nccn2c1)n1nnc2ncc(-c3cnn(C)c3)nc21
AUC (human; plasma; oral; 200 mg): 4010 ng·h/mL

CC(C)(C)OC[C@@H]1C(=O)NCCN1C(=O)C[C@H](N)Cc1cc(F)c(F)cc1F
AUC (male human; plasma; oral; 5 mg; multiple doses, steady state): 91.4 ng·h/mL

CS(=O)(=O)CCC#N
AUC (human; plasma; oral; 1000 mg; multiple doses, once daily): 723000 ng·h/mL

CS(=O)(=O)CCNCc1ccc(-c2ccc3ncnc(Nc4ccc(OCc5cccc(F)c5)c(Cl)c4)c3c2)o1
AUC (human; serum; oral; 1250 mg; single dose): 9070 ng·h/mL
